Measurements taken from ChEMBL document CHEMBL1921704, “Discovery of N-aryl-2-acylindole human glucagon receptor antagonists” (Bioorg Med Chem Lett, 2011).
Active and inactive are the calls of the source. No cut-off for these calls is given here.

Tests used:
Rattus norvegicus [1] = assay: Dose normalised Cmax in rat at 1 mg/kg, iv and 2 mg/kg, po; format: ADME, organism-based; conditions: in vivo
In short: (§1)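 Rat PK with dosing at 1 mg/kg IV and 2 mg/kg PO, vehicle DMSO/water/PEG400 15:35:55. Parameters were plasma clearance, Vd, t1/2, dose-normalised PO AUC and Cmax, and %F.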

[2] = Plasma clearance in rat at 1 mg/kg, iv and 2 mg/kg, po; format: ADME, organism-based; in short: as §1
Mus musculus [3] = assay: Antidiabetic activity in human glucagon receptor transgenic mouse assessed as inhibition of glucagon-induced glucose excursion at 10 mg/kg, po administered 60 mins after glucagon challenge by glucometry; format: functional, organism-based; design: dose 10 mg/kg; conditions: in the assay text read “60 mins before glucagon challenge” for “60 mins after glucagon challenge”
In short: (§2)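 Oral dosing to mice expressing human glucagon receptor, followed 60 min later by IP glucagon injection. Read-out was the glucagon-induced blood glucose excursion.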

Canis familiaris [4] = assay: Dose normalised AUC in dog at 2 mg/kg, po; format: ADME, organism-based, Canis lupus familiaris; design: dose 2 mg/kg, route oral; conditions: in vivo
[5] = Volume of distribution in rat at 1 mg/kg, iv and 2 mg/kg, po; format: ADME, organism-based; conditions: in vivo; in short: as §1
Cytochrome P450 2C9 = Cytochrome P450 2C9 (Homo sapiens, UniProt P11712); assay: Inhibition of CYP2C9; format: ADME
[6] = Chemical stability of the compound in 1:1 mixtures of dioxane and buffered solutions at pH 2 to pH 10 assessed as racemization at 40 degree celsius after 24 hrs by chiral HPLC analysis; format: physicochemical; conditions: buffer, pH 2, 24 h
[7] = Half life in dog at 0.5 mg/kg, iv and 2 mg/kg, po; format: ADME, organism-based, Canis lupus familiaris; conditions: in vivo
[8] = Oral bioavailability in rat at 2 mg/kg; format: ADME, organism-based; conditions: in vivo; in short: as §1
Cytochrome P450 2D6 = Cytochrome P450 2D6 (Homo sapiens, UniProt P10635); assay: Inhibition of CYP2D6; format: ADME
Glucagon receptor [9] = target: T1, Glucagon receptor (Homo sapiens, UniProt P47871); assay: Antagonist activity at human glucagon receptor expressed in CHO cells assessed as inhibition of forskolin/glucagon-induced cAMP production preincubated for 30 mins before glucagon challenge measured after 30 mins using [125I]-cAMP by liquid scintillation counting; format: functional, cell-based
In short: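 Glucagon-induced cAMP production measured in CHO cells transfected with hGCGR. IC50 reported as the average rounded to two significant figures, with SEM when measured more than once.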

[10] = Plasma clearance in dog at 0.5 mg/kg, iv and 2 mg/kg, po; format: ADME, organism-based, Canis lupus familiaris
[11] = target: T2, Gastric inhibitory polypeptide receptor (Homo sapiens, UniProt P48546); assay: Antagonist activity at human GIP receptor assessed as inhibition of cAMP production; format: functional
T2 sequence (P48546 whole entry): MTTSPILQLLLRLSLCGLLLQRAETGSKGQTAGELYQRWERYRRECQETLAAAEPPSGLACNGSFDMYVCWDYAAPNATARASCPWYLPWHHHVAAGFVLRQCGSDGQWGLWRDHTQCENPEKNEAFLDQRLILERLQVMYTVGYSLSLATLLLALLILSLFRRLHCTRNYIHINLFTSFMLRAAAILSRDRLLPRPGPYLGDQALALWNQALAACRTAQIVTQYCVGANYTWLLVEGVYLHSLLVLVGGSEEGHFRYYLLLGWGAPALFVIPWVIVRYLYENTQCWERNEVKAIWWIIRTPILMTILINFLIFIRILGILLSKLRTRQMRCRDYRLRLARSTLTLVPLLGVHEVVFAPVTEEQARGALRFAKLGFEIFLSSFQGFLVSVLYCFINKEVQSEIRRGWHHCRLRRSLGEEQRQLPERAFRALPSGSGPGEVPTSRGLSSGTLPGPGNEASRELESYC

Cytochrome P450 3A4 = Cytochrome P450 3A4 (Homo sapiens, UniProt P08684); assay: Inhibition of CYP3A4; format: ADME
Liver = assay: Protein binding in Sprague-Dawley rat liver at 20 mg/kg, po after 2 to 24 hrs; format: ADME, organism-based; design: dose 20 mg/kg, route oral; conditions: in vivo
In short: (§3)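 Radiolabelled analog given orally at 20 mg/kg to Sprague-Dawley rats. Irreversible binding to plasma and liver proteins measured at 2, 6 and 24 h post dose.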

[12] = Oral bioavailability in dog at 2 mg/kg; format: ADME, organism-based, Canis lupus familiaris; conditions: in vivo
Mus musculus [13] = assay: Antidiabetic activity in human glucagon receptor transgenic mouse assessed as inhibition of glucagon-induced glucose excursion at 3 mg/kg, po administered 60 mins after glucagon challenge by glucometry; format: functional, organism-based; design: dose 3 mg/kg; conditions: in the assay text read “60 mins before glucagon challenge” for “60 mins after glucagon challenge”; in short: as §2
Plasma = assay: Protein binding in Sprague-Dawley rat plasma at 20 mg/kg, po after 2 to 24 hrs; format: ADME, organism-based; design: dose 20 mg/kg, route oral; conditions: in vivo; in short: as §3
Liver microsomes [14] = assay: Stability of the compound in human liver microsomes assessed as racemization at 10 uM after 60 mins by chiral HPLC analysis; format: ADME, Microsome; conditions: 1 h
Rattus norvegicus [15] = assay: Stability of the compound in bile duct cannulated rat assessed as racemization at 2 mg/kg, iv by chiral HPLC analysis; format: ADME, organism-based; design: dose 2 mg/kg, route intravenous; conditions: in vivo
In short: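 Radiolabelled compound given IV at 2 mg/kg to bile-duct-cannulated rats. Excreted parent compound analysed by chiral HPLC for racemization.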

[16] = Half life in rat at 1 mg/kg, iv and 2 mg/kg, po; format: ADME, organism-based; conditions: in vivo; in short: as §1
Glucagon receptor [17] = target: T1, Glucagon receptor; assay: Displacement of [125I]-glucagon from human glucagon receptor expressed in CHO cells after 4 to 12 hrs by scintillation proximity assay; format: cell-based
In short: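 Scintillation proximity assay on membranes from CHO cells expressing hGCGR, measuring inhibition of ¹²⁵I-labelled glucagon binding. IC50 reported as the average rounded to two significant figures, with standard error of the mean when more than one measurement was made.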

Mus musculus [18] = assay: Antidiabetic activity in human glucagon receptor transgenic ob/ob mouse hyperglycemic model assessed as reduction in ambient glucose level at 1 mg/kg, po over 6 hrs period; format: functional, organism-based; design: dose 1 mg/kg
In short: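 Model was transgenic ob/ob/hGCGR diabetic mice. Ambient glucose was followed over 6 h after a single oral dose.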

Rattus norvegicus [19] = assay: Dose normalised AUC in rat at 2 mg/kg, po; format: ADME, organism-based; design: dose 2 mg/kg, route oral; conditions: in vivo; in short: as §1
Canis familiaris [20] = assay: Dose normalised Cmax in dog at 0.5 mg/kg, iv and 2 mg/kg, po; format: ADME, organism-based, Canis lupus familiaris; conditions: in vivo
[21] = Volume of distribution in dog at 0.5 mg/kg, iv and 2 mg/kg, po; format: ADME, organism-based, Canis lupus familiaris; conditions: in vivo
Rattus norvegicus [22] = assay: Toxicity in rat assessed as tolerability at 100 mg/kg/day after 8 days; format: organism-based; conditions: in vivo, 192 h
Liver microsomes [23] = assay: Protein binding in human liver microsomes at 10 uM after 60 mins; format: ADME, Microsome; conditions: 1 h
In short: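 Tritium-labelled analog incubated with human and rat liver microsomes for 60 min at 37 °C, then irreversible protein binding measured.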

[24] = target: Glucagon-like peptide 1 receptor (Homo sapiens, UniProt P43220); assay: Antagonist activity at human GLP1 receptor assessed as inhibition of cAMP production; format: functional
Mus musculus [25] = assay: Antidiabetic activity in human glucagon receptor transgenic mouse assessed as inhibition of glucagon-induced glucose excursion at 30 mg/kg, po administered 60 mins after glucagon challenge by glucometry; format: functional, organism-based; design: dose 30 mg/kg; conditions: in the assay text read “60 mins before glucagon challenge” for “60 mins after glucagon challenge”; in short: as §2

T1 sequence (P47871 whole entry): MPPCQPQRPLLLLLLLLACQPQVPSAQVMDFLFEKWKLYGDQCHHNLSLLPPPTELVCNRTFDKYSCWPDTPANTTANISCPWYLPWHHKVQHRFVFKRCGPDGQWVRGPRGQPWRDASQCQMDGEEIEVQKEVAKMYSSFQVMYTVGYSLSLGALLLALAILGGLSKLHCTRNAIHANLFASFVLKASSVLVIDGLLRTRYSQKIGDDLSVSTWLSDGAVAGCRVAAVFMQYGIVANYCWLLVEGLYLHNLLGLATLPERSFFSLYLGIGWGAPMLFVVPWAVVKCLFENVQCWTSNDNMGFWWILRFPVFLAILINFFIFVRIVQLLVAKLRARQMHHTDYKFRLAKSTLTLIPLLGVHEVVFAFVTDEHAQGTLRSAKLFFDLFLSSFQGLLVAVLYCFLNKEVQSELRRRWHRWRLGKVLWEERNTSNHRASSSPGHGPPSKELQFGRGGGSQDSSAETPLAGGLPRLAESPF
Chain of Glucagon-like peptide 1 receptor (P43220 whole entry): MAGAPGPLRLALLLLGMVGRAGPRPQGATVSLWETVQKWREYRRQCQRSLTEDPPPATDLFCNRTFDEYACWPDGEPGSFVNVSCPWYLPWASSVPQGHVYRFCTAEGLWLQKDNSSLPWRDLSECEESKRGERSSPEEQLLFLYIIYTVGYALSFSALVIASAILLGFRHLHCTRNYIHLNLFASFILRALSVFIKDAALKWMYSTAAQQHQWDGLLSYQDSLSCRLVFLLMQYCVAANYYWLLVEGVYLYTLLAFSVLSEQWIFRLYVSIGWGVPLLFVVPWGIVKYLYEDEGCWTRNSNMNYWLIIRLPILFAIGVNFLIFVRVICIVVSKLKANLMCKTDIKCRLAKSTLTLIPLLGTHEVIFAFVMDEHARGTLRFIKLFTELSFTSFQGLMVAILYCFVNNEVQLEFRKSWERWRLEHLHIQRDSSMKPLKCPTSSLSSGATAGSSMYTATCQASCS
Chain of Cytochrome P450 3A4 (P08684 whole entry): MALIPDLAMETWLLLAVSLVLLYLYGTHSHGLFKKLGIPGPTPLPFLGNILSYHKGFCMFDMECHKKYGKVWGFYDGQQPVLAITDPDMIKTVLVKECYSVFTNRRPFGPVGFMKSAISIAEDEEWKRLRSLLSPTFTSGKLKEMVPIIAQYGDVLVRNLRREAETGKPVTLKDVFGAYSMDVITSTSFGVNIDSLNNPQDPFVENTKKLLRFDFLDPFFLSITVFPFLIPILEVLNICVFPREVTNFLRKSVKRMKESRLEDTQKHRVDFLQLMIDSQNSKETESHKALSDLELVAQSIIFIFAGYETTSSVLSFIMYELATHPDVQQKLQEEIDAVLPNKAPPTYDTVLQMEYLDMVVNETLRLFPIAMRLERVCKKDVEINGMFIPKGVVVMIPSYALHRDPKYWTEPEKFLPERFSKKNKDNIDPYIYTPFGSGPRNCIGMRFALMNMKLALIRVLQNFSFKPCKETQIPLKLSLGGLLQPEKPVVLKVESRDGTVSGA
Chain of Cytochrome P450 2C9 (P11712 whole entry): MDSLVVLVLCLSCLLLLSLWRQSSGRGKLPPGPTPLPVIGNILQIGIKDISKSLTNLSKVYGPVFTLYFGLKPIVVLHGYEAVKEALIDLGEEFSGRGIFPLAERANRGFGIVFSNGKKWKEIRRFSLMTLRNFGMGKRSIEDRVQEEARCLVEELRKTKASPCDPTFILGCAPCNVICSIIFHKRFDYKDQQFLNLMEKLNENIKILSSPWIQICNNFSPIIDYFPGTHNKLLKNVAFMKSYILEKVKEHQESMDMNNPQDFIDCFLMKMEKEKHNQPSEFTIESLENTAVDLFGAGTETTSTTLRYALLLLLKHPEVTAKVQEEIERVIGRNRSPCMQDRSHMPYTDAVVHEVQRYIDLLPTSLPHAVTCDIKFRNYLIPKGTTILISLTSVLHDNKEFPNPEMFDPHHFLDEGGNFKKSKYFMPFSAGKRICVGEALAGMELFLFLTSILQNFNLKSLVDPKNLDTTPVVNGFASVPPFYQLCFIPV
Chain of Cytochrome P450 2D6 (P10635 whole entry): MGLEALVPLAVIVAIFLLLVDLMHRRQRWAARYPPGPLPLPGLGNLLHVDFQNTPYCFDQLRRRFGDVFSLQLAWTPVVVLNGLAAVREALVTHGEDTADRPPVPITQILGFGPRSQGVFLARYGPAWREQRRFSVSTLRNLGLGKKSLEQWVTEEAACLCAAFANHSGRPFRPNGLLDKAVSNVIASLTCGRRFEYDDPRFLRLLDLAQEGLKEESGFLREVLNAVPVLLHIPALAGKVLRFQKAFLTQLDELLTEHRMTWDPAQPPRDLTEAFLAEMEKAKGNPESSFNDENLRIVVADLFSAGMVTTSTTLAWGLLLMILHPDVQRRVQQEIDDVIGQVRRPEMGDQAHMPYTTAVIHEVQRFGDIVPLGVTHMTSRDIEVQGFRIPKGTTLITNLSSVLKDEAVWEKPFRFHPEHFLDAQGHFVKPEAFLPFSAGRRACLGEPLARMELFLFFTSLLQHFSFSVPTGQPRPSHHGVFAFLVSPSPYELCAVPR

Compound: CCCCC[C@@H](Cc1ccc(C(=O)NCCC(=O)O)cc1)C(=O)c1cc2cc(Cl)ccc2n1-c1cccc(C(F)(F)F)c1
- Cmax/dose (Rattus norvegicus [1]): 330 nM
- clearance [2]: 6.8 mL/min/kg
- Activity (Mus musculus [3]): Active
- AUC/dose (Canis familiaris [4]): 4.2 µM·h
- Vd [5]: 0.98 L/kg
- IC50 (Cytochrome P450 2C9): > 11000 nM
- Stability [6]: Stable
- half-life [7]: 2.7 h
- bioavailability [8]: 33%
- IC50 (Cytochrome P450 2D6): > 11000 nM
- IC50 (Glucagon receptor [9]): 12 nM
- clearance [10]: 3.8 mL/min/kg
- IC50 [11]: 1400 nM
- IC50 (Cytochrome P450 3A4): > 11000 nM
- PB (Liver): Not Active
- bioavailability [12]: 60%
- Activity (Mus musculus [13]): Active
- PPB (Plasma): Not Active
- Stability (Liver microsomes [14]): Stable
- Stability (Rattus norvegicus [15]): Stable
- half-life [16]: 1.9 h
- IC50 (Glucagon receptor [17]): 10 nM
- Activity (Mus musculus [18]): Active
- AUC/dose (Rattus norvegicus [19]): 1.46 µM·h
- Cmax/dose (Canis familiaris [20]): 840 nM
- Vd [21]: 0.32 L/kg
- Activity (Rattus norvegicus [22]): Non-toxic
- PB (Liver microsomes [23]): Not Active
- IC50 [24]: > 10000 nM
- Activity (Mus musculus [25]): Active
